# Results reported in ChEMBL document CHEMBL2384906, “Biological activity, design, synthesis and structure activity relationship of some novel derivatives of curcumin containing sulfonamides” (Eur J Med Chem, 2013).
# Calls of active or inactive are those of the source. The calls are words filed in the database; no cut-off is given here.
# Assays:
# Bacillus cereus [1] = assay: Antimicrobial activity against Bacillus cereus MTCC 7350 after 24 hrs by broth micro serial dilution method; assay type: functional; settings: MTCC 7350, 24 h
# Procedure, shortened: (§1)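 This was broth microdilution in autoclaved Mueller-Hinton broth. 150 µL of compound per well was serially diluted […], and 50 µL of test organism was added. Plates were incubated 24 h at 37 °C and optical density was read.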
# Aspergillus flavus [2] = assay: Antifungal activity against Aspergillus flavus MTCC 1021 after 48 hrs; assay type: functional; settings: MTCC 1021, 48 h
# Aspergillus niger [3] = assay: Antifungal activity against Aspergillus niger MTCC 1108 after 48 hrs; assay type: functional; settings: MTCC 1108, 48 h
# Staphylococcus aureus [4] = assay: Antimicrobial activity against Staphylococcus aureus ATCC 11632 assessed as diameter of inhibition zone at 80 uM after 24 hrs by Kirby -Baur disc diffusion method; assay type: functional; settings: ATCC 11632, 24 h, read-out: DIZ
# Procedure, shortened: (§2)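 Kirby-Bauer disc diffusion was used. Acetone stocks (160 µM) were serially doubled down to 80, 40 and 20 µM. 4 µL of each went onto 5 mm sterile paper discs, which were dried 30 min at 50 °C. Inoculum was 1.5 × 10⁸ CFU/mL diluted to 3 × 10² CFU/mL, and 50 µL was spread on Mueller-Hinton agar. After 24 h at 37 °C the inhibition-zone diameter was measured. Ciprofloxacin served as positive control.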
# Escherichia coli [5] = assay: Antimicrobial activity against Escherichia coli ATCC 35218 assessed as diameter of inhibition zone at 20 uM after 24 hrs by Kirby -Baur disc diffusion method; assay type: functional; settings: ATCC 35218, 24 h, read-out: DIZ; procedure, shortened: as §2
# Salmonella typhi [6] = assay: Antimicrobial activity against Salmonella typhi ATCC 23564 after 24 hrs by broth micro serial dilution method; assay type: functional, Salmonella enterica subsp. enterica serovar Typhi; settings: Salmonella enterica, ATCC 23564, 24 h
# Bacillus cereus [7] = assay: Antimicrobial activity against Bacillus cereus MTCC 7350 assessed as diameter of inhibition zone at 80 uM after 24 hrs by Kirby -Baur disc diffusion method; assay type: functional; settings: MTCC 7350, 24 h, read-out: DIZ; procedure, shortened: as §2
# Trichoderma viride [8] = assay: Antifungal activity against Trichoderma viride MTCC 1107 assessed as zone of inhibition at 80 uM after 48 hrs by disc diffusion method; assay type: functional; settings: MTCC 1107, 48 h, read-out: IZ
# Procedure, shortened: (§3)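 Spores from 4-day potato dextrose agar cultures, suspended in sterile water at 1.5 × 10⁵ CFU/mL. 0.2 mL was spread on potato dextrose agar. 5 mm filter-paper discs soaked with test compound were laid on the lawn. Incubation was 48 h at 28 °C, then the inhibition zone was measured in mm. Fluconazole was the positive control and acetone the negative control.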
# Curvularia lunata [9] = assay: Antifungal activity against Curvularia lunata MTCC 581 after 48 hrs; assay type: functional; settings: MTCC 581, 48 h
# Pseudomonas aeruginosa [10] = assay: Antimicrobial activity against Pseudomonas aeruginosa ATCC 15499 assessed as diameter of inhibition zone at 80 uM after 24 hrs by Kirby -Baur disc diffusion method; assay type: functional; settings: ATCC 15499, 24 h, read-out: DIZ; procedure, shortened: as §2
# Staphylococcus aureus [11] = assay: Antimicrobial activity against Staphylococcus aureus ATCC 11632 after 24 hrs by broth micro serial dilution method; assay type: functional; settings: ATCC 11632, 24 h; procedure, shortened: as §1
# Bacillus cereus [12] = assay: Antimicrobial activity against Bacillus cereus MTCC 7350 assessed as diameter of inhibition zone at 20 uM after 24 hrs by Kirby -Baur disc diffusion method; assay type: functional; settings: MTCC 7350, 24 h, read-out: DIZ; procedure, shortened: as §2
# Staphylococcus aureus [13] = assay: Antimicrobial activity against Staphylococcus aureus ATCC 11632 assessed as diameter of inhibition zone at 20 uM after 24 hrs by Kirby -Baur disc diffusion method; assay type: functional; settings: ATCC 11632, 24 h, read-out: DIZ; procedure, shortened: as §2
# Aspergillus niger [14] = assay: Antifungal activity against Aspergillus niger MTCC 1108 assessed as zone of inhibition at 20 uM after 48 hrs by disc diffusion method; assay type: functional; settings: MTCC 1108, 48 h, read-out: IZ; procedure, shortened: as §3
# HepG2 = assay: Cytotoxicity against human HepG2 cells after 24 hrs by MTT assay; assay type: functional, cell-based
# Procedure, shortened: (§4)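 The MTT assay seeded 5 × 10⁴ cells per well and grew them 24 h in RPMI 1640 with compound at 2.5–200 µM. Medium without cells was the blank and adriamycin the positive control. MTT was added for 4 h at 37 °C, formazan was solubilised, and absorbance was read at 570 nm. IC50 is the concentration that cuts viability 50% against untreated cells.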
# Escherichia coli [15] = assay: Antimicrobial activity against Escherichia coli ATCC 35218 assessed as diameter of inhibition zone at 80 uM after 24 hrs by Kirby -Baur disc diffusion method; assay type: functional; settings: ATCC 35218, 24 h, read-out: DIZ; procedure, shortened: as §2
# QG-56 = assay: Cytotoxicity against human QG56 cells after 24 hrs by MTT assay; assay type: functional, cell-based; procedure, shortened: as §4
# Escherichia coli [16] = assay: Antimicrobial activity against Escherichia coli ATCC 35218 assessed as diameter of inhibition zone at 40 uM after 24 hrs by Kirby -Baur disc diffusion method; assay type: functional; settings: ATCC 35218, 24 h, read-out: DIZ; procedure, shortened: as §2
# Aspergillus niger [17] = assay: Antifungal activity against Aspergillus niger MTCC 1108 assessed as zone of inhibition at 40 uM after 48 hrs by disc diffusion method; assay type: functional; settings: MTCC 1108, 48 h, read-out: IZ; procedure, shortened: as §3
# Mus musculus = assay: Antiinflammatory activity in mouse assessed as inhibition of carrageenan-induced increase in paw volume at 200 mg/kg administered 1 hr prior to carrageenan challenge measured after 3 hrs relative to control; assay type: functional
# Procedure, shortened: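 Mice were fasted 2 h and placed in groups of five. Controls received saline i.p. Phenylbutazone was given at 100 mg/kg i.p., curcumin at 200 mg/kg i.p., and derivatives at 200 mg/kg. After 1 h, 0.1 mL of 1% carrageenan in saline was injected subplantar into the right hind paw. Paw volume was followed by plethysmometer for 3 h, and % inhibition was calculated as (Vc − Vt)/Vc × 100.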
# Salmonella typhi [18] = assay: Antimicrobial activity against Salmonella typhi ATCC 23564 assessed as diameter of inhibition zone at 40 uM after 24 hrs by Kirby -Baur disc diffusion method; assay type: functional, Salmonella enterica subsp. enterica serovar Typhi; settings: Salmonella enterica, ATCC 23564, 24 h; read-out: DIZ
# Staphylococcus aureus [19] = assay: Antimicrobial activity against Staphylococcus aureus ATCC 11632 assessed as diameter of inhibition zone at 40 uM after 24 hrs by Kirby -Baur disc diffusion method; assay type: functional; settings: ATCC 11632, 24 h, read-out: DIZ; procedure, shortened: as §2
# Aspergillus flavus [20] = assay: Antifungal activity against Aspergillus flavus MTCC 1021 assessed as zone of inhibition at 20 uM after 48 hrs by disc diffusion method; assay type: functional; procedure, shortened: as §3
# HeLa = assay: Cytotoxicity against human HeLa cells after 24 hrs by MTT assay; assay type: functional, cell-based; procedure, shortened: as §4
# Aspergillus flavus [21] = assay: Antifungal activity against Aspergillus flavus MTCC 1021 assessed as zone of inhibition at 40 uM after 48 hrs by disc diffusion method; assay type: functional; settings: MTCC 1021, 48 h, read-out: IZ; procedure, shortened: as §3
# Curvularia lunata [22] = assay: Antifungal activity against Curvularia lunata MTCC 581 assessed as zone of inhibition at 80 uM after 48 hrs by disc diffusion method; assay type: functional; settings: MTCC 581, 48 h, read-out: IZ; procedure, shortened: as §3
# Pseudomonas aeruginosa [23] = assay: Antimicrobial activity against Pseudomonas aeruginosa ATCC 15499 assessed as diameter of inhibition zone at 40 uM after 24 hrs by Kirby -Baur disc diffusion method; assay type: functional; settings: ATCC 15499, 24 h, read-out: DIZ; procedure, shortened: as §2
# Pseudomonas aeruginosa [24] = assay: Antimicrobial activity against Pseudomonas aeruginosa ATCC 15499 assessed as diameter of inhibition zone at 20 uM after 24 hrs by Kirby -Baur disc diffusion method; assay type: functional; procedure, shortened: as §2
# Curvularia lunata [25] = assay: Antifungal activity against Curvularia lunata MTCC 581 assessed as zone of inhibition at 40 uM after 48 hrs by disc diffusion method; assay type: functional; settings: MTCC 581, 48 h, read-out: IZ; procedure, shortened: as §3
# Bacillus cereus [26] = assay: Antimicrobial activity against Bacillus cereus MTCC 7350 assessed as diameter of inhibition zone at 40 uM after 24 hrs by Kirby -Baur disc diffusion method; assay type: functional; settings: MTCC 7350, 24 h, read-out: DIZ; procedure, shortened: as §2
# Trichoderma viride [27] = assay: Antifungal activity against Trichoderma viride MTCC 1107 assessed as zone of inhibition at 20 uM after 48 hrs by disc diffusion method; assay type: functional; settings: MTCC 1107, 48 h, read-out: IZ; procedure, shortened: as §3
# Escherichia coli [28] = assay: Antimicrobial activity against Escherichia coli ATCC 35218 after 24 hrs by broth micro serial dilution method; assay type: functional; settings: ATCC 35218, 24 h; procedure, shortened: as §1
# Salmonella typhi [29] = assay: Antimicrobial activity against Salmonella typhi ATCC 23564 assessed as diameter of inhibition zone at 80 uM after 24 hrs by Kirby -Baur disc diffusion method; assay type: functional, Salmonella enterica subsp. enterica serovar Typhi; settings: Salmonella enterica, ATCC 23564, 24 h; read-out: DIZ
# Salmonella typhi [30] = assay: Antimicrobial activity against Salmonella typhi ATCC 23564 assessed as diameter of inhibition zone at 20 uM after 24 hrs by Kirby -Baur disc diffusion method; assay type: functional, Salmonella enterica subsp. enterica serovar Typhi; settings: Salmonella enterica, ATCC 23564, 24 h; read-out: DIZ
# Trichoderma viride [31] = assay: Antifungal activity against Trichoderma viride MTCC 1107 assessed as zone of inhibition at 40 uM after 48 hrs by disc diffusion method; assay type: functional; settings: MTCC 1107, 48 h, read-out: IZ; procedure, shortened: as §3
# Aspergillus niger [32] = assay: Antifungal activity against Aspergillus niger MTCC 1108 assessed as zone of inhibition at 80 uM after 48 hrs by disc diffusion method; assay type: functional; settings: MTCC 1108, 48 h, read-out: IZ; procedure, shortened: as §3
# Aspergillus flavus [33] = assay: Antifungal activity against Aspergillus flavus MTCC 1021 assessed as zone of inhibition at 80 uM after 48 hrs by disc diffusion method; assay type: functional; settings: MTCC 1021, 48 h, read-out: IZ; procedure, shortened: as §3
# Trichoderma viride [34] = assay: Antifungal activity against Trichoderma viride MTCC 1107 after 48 hrs; assay type: functional; settings: MTCC 1107, 48 h
# HCT-116 = assay: Cytotoxicity against human HCT116 cells after 24 hrs by MTT assay; assay type: functional, cell-based; procedure, shortened: as §4
# Pseudomonas aeruginosa [35] = assay: Antimicrobial activity against Pseudomonas aeruginosa ATCC 15499 after 24 hrs by broth micro serial dilution method; assay type: functional; settings: ATCC 15499, 24 h; procedure, shortened: as §1
# Curvularia lunata [36] = assay: Antifungal activity against Curvularia lunata MTCC 581 assessed as zone of inhibition at 20 uM after 48 hrs by disc diffusion method; assay type: functional; settings: MTCC 581, 48 h, read-out: IZ; procedure, shortened: as §3
structure (smiles),measurement,setting,value
COc1cc(/C=C/C(O)=C/C(/C=C/c2ccc(O)c(OC)c2)=N/c2ccc(S(=O)(=O)Nc3ccccn3)cc2)ccc1O,MIC,Bacillus cereus [1],20 µM
same,MIC,Aspergillus flavus [2],> 80 µM
same,MIC,Aspergillus niger [3],40 µM
same,zone of inhibition at 80 µM,Staphylococcus aureus [4],18 mm
same,zone of inhibition at 20 µM,Escherichia coli [5],15 mm
same,MIC,Salmonella typhi [6],20 µM
same,zone of inhibition at 80 µM,Bacillus cereus [7],19 mm
same,zone of inhibition at 80 µM,Trichoderma viride [8],17 mm
same,MIC,Curvularia lunata [9],> 80 µM
same,zone of inhibition at 80 µM,Pseudomonas aeruginosa [10],13 mm
same,MIC,Staphylococcus aureus [11],20 µM
same,zone of inhibition at 20 µM,Bacillus cereus [12],11 mm
same,zone of inhibition at 20 µM,Staphylococcus aureus [13],11 mm
same,zone of inhibition at 20 µM,Aspergillus niger [14],9 mm
same,IC50,HepG2,25 µM
same,zone of inhibition at 80 µM,Escherichia coli [15],20 mm
same,IC50,QG-56,50 µM
same,zone of inhibition at 40 µM,Escherichia coli [16],19 mm
same,zone of inhibition at 40 µM,Aspergillus niger [17],12 mm
same,inhibition in vivo at 200 mg/kg,Mus musculus,37%
same,zone of inhibition at 40 µM,Salmonella typhi [18],14 mm
same,zone of inhibition at 40 µM,Staphylococcus aureus [19],17 mm
same,inhibition zone (IZ),Aspergillus flavus [20],inactive
same,IC50,HeLa,50 µM
same,zone of inhibition at 40 µM,Aspergillus flavus [21],9 mm
same,zone of inhibition at 80 µM,Curvularia lunata [22],12 mm
same,zone of inhibition at 40 µM,Pseudomonas aeruginosa [23],11 mm
same,diameter of the inhibition zone (DIZ),Pseudomonas aeruginosa [24],inactive
same,zone of inhibition at 40 µM,Curvularia lunata [25],9 mm
same,zone of inhibition at 40 µM,Bacillus cereus [26],16 mm
same,zone of inhibition at 20 µM,Trichoderma viride [27],10 mm
same,MIC,Escherichia coli [28],20 µM
same,zone of inhibition at 80 µM,Salmonella typhi [29],18 mm
same,zone of inhibition at 20 µM,Salmonella typhi [30],11 mm
same,zone of inhibition at 40 µM,Trichoderma viride [31],13 mm
same,zone of inhibition at 80 µM,Aspergillus niger [32],14 mm
same,zone of inhibition at 80 µM,Aspergillus flavus [33],12 mm
same,MIC,Trichoderma viride [34],20 µM
same,IC50,HCT-116,25 µM
same,MIC,Pseudomonas aeruginosa [35],20 µM
same,zone of inhibition at 20 µM,Curvularia lunata [36],9 mm
